Assays:
[1] = target: T1, Sarcoplasmic/endoplasmic reticulum calcium ATPase 1 (Oryctolagus cuniculus, UniProt P04191); experiment: Binding affinity to rabbit skeletal muscle SERCA1a preincubated for 5 mins followed by Mg-ATP addition measured over 6 mins by spectrophotometric analysis
Method in brief: (§1)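 Rabbit skeletal muscle SR-purified SERCA1a (1 mg/mL) equilibrated in E2 state: 1 mM EGTA, 1 mM Mg2+, 10 mM Tes pH 7.5, 100 mM KCl. 10 μg protein plus compound (1.25–100 μM) preincubated 5 min at 23 °C in ATP-regenerating medium (0.1 mM Ca2+, 1 mM PEP, pyruvate kinase, lactate dehydrogenase, 0.175 mM NADH). Started with 5 mM Mg-ATP; A340 read over 6 min; three repeats.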

Sus scrofa = species on record: Sus scrofa; experiment: Inhibition of pig kidney outer medulla Na+,K+-ATPase at 50 uM relative to control
Method in brief: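 Purified pig kidney outer medulla Na+,K+-ATPase membranes. Steady-state activity at 37 °C in 130 mM NaCl, 20 mM KCl, 4 mM MgCl2, 3 mM ATP, 20 mM histidine pH 7.4. Read-out is phosphate liberation, with 1 mM ouabain as the nonspecific ATPase blank. Compounds tested over 1–50 μM.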

CCRF-CEM = experiment: Cytotoxicity against human CCRF-CEM cells assessed as cell viability after 24 hrs by MTT assay; assay type: functional, cell-based
Method in brief: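 Human acute lymphoblastic leukemia CCRF-CEM cells seeded at 4 × 10^4 cells/well and exposed 24 h to a range of compound concentrations. Viability read by MTT. Doxorubicin served as positive control and 0.1% DMSO as solvent control. IC50 derived by nonlinear regression. Data are means ± SD of three independent experiments.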

[2] = Inhibition of Wistar rat stomach H+,K+-ATPase after 1 hr
[3] = target: T1, Sarcoplasmic/endoplasmic reticulum calcium ATPase 1; experiment: Binding affinity to rabbit hind leg muscle SERCA1a by pyruvate kinase and lactate dehydrogenase coupled assay; method in brief: as §1

T1 sequence (P04191 whole entry): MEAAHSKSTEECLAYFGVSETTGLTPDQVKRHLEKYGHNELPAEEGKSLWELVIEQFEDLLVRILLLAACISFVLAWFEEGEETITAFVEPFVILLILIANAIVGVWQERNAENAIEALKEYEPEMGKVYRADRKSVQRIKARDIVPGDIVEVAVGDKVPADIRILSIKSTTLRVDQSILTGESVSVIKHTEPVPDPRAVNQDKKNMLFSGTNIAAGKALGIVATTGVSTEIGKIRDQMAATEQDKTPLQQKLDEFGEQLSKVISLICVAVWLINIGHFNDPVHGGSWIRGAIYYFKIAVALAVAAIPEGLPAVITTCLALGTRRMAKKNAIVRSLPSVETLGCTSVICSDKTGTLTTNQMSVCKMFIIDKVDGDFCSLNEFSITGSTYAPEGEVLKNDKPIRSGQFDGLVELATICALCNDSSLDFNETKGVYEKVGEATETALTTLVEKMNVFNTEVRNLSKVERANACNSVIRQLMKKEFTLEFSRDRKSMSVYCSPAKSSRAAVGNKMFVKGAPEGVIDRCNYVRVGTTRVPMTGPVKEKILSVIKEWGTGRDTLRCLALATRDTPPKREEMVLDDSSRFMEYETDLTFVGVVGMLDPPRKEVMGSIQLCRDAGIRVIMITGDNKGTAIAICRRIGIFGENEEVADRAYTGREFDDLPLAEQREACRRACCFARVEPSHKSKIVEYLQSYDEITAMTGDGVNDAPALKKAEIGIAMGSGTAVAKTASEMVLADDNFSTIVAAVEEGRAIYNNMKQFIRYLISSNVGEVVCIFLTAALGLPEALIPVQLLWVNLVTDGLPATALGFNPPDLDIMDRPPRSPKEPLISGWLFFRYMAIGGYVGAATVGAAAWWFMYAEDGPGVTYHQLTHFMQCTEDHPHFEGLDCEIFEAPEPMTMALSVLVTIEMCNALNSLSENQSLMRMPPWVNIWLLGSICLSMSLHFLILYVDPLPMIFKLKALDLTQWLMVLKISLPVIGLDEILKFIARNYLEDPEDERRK

| Kd [1] [µM] | Molecule | IC50 (CCRF-CEM) [µM] | also measured |
| --- | --- | --- | --- |
| 7.5 | C=CC(=C)CC[C@]1(C)[C@H](C)C[C@H](OC(=O)CC(O)CCCCCCCCC)[C@@]23C(=C[C@H](O)C[C@@H]12)[C@@H](OC(C)=O)O[C@H]3OC(C)=O (stereo partly drawn) | – | inhibition (Sus scrofa): 26.3% |
| 10.1 | C=C/C(C)=C/C[C@]1(C)[C@H](C)[C@@H](OC(=O)CCC)[C@H](O)[C@@]23C(=C[C@H](OC)C[C@@H]12)[C@@H](OC(=O)CCC)O[C@H]3OC(C)=O | 0.7 | inhibition (Sus scrofa): 4.41% |
| 32.1 | C=CC(=C)CC[C@]1(C)[C@H](C)C[C@H](O)[C@@]23C(=C[C@@H](OC(=O)/C=C/c4ccccc4)C[C@@H]12)[C@@H](OC(C)=O)O[C@H]3OC(C)=O | – | – |
| 2 | C=C/C(C)=C/C[C@]1(C)[C@H](C)C[C@H](O)[C@@]23C(=C[C@H](OC(=O)c4ccc(O)cc4)C[C@@H]12)[C@@H](OC(C)=O)O[C@H]3OC(C)=O [CASEARBORIN D] | 1.1 | inhibition (Sus scrofa): 23.8% |
| 103 | C=CC(=C)CC[C@]1(C)[C@H](C)CC[C@@]23C(C[C@H](OC(C)=O)C[C@@H]12)[C@@H](OC(C)=O)O[C@H]3OC(C)=O (stereo partly drawn) | 12 | – |
| 31.5 | C=CC(=C)[C@H](O)C[C@]1(C)[C@H](C)C[C@H](OC(=O)CC(O)CCCCCCCCC)[C@@]23C(=C[C@H](O)C[C@@H]12)[C@@H](OC(C)=O)O[C@H]3OC(C)=O (stereo partly drawn) | – | – |
| 20.1 | C=C/C(C)=C/C[C@]1(C)[C@H](C)C[C@H](OC(C)=O)[C@@]23C(=C[C@H](OC(=O)c4ccc(O)cc4)C[C@@H]12)[C@@H](OC(C)=O)O[C@H]3OC(C)=O | 1.2 | – |
| – | IVERMECTIN | – | IC50 [2]: 7.59 µM |
| 48.1 | C=CC(=C)CC[C@]1(C)[C@H](C)C[C@H](OC(=O)/C=C/c2ccccc2)[C@@]23C(=C[C@H](O)C[C@@H]12)[C@@H](OC(C)=O)O[C@H]3OC(C)=O | – | – |
| – | C[C@H]1O[C@@H](O[C@H]2CC[C@@]3(C)[C@@H](CC[C@]4(C)[C@@H]3C=C[C@]35OC[C@@]6(CCC(C)(C)C[C@H]63)[C@H](O)C[C@]54C)[C@]2(C)CO)[C@H](O)[C@@H](O[C@@H]2O[C@H](CO)[C@@H](O)[C@H](O)[C@H]2O)[C@@H]1O | – | Kd [3]: 50 µM |
| > 100 | C=C/C(C)=C/C[C@]1(C)[C@H](C)[C@@H](O)[C@H](O)[C@@]23C(=C[C@H](OC)C[C@@H]12)[C@@H](O)O[C@H]3O | 4.3 | inhibition (Sus scrofa): 6.55% |
| – | C[C@H](C[C@H](O)[C@H]1OC1(C)C)C1=C2C[C@H](O)[C@H]3[C@@]4(C)CCC(=O)C(C)(C)[C@@H]4CC[C@]3(C)[C@@]2(C)CC1 [ALISOL B] | – | Kd [3]: 27 µM |
| 96.5 | C=C/C(C)=C/C[C@]1(C)[C@H](C)CC[C@@]23C(=CC(=O)C[C@@H]12)[C@@H](OC(C)=O)O[C@H]3OC(C)=O | – | – |

| Molecule | Kd [1] [µM] | IC50 (CCRF-CEM) [µM] | also measured |
| --- | --- | --- | --- |
| CC(=O)O[C@H]1O[C@@H](OC(C)=O)[C@]23C1=C[C@H](O)C[C@H]2[C@](C)(CCC1=CCOOC1)[C@H](C)C[C@@H]3OC(=O)/C=C/c1ccccc1 | 22.3 | – | – |

Reference: ChEMBL document CHEMBL3585273, “Discovery of Tricyclic Clerodane Diterpenes as Sarco/Endoplasmic Reticulum Ca(2+)-ATPase Inhibitors and Structure-Activity Relationships” (J Nat Prod, 2015)
